19 compounds from PubChem BioAssay can be followed below.

Activity calls are given as the source filed them.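 Rule for the calls, unless noted: active = viability at or under a set limit in both replicates, limit being median viability minus 3 SD (cut at about 48% in these data, passing the limit was not always enough); inconclusive = at or under the limit in just one replicate; inactive = at or above the limit in both replicates.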

Test [1] is described as follows: reduced viability of SK-BR-3 breast cancer cells – cell-based, 24 h, human, pilot screen (AID 572;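 active = viability at or below 10% of carrier control in both of two separate runs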;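 note: compound exposure lasted between 18 and 24 h rather than exactly 24 h; 100% = carrier-treated control wells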). As to conditions: SK-BR-3 viability, CellTiter-Glo luminescence, at 10 µM, stronger effect = lower value.
Test [2] is described as follows: HUVEC growth inhibition – cell-based, human, primary screen (AID 575;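 active = viability at or below 30% in both replicate assays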;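 note: 100% = median of untreated cell wells with 0.1% DMSO on each plate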). As to conditions: HUVEC proliferation, CellTiter-Glo luminescence, 72 h; at 10 µM; stronger effect = lower value. In outline:
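system = HUVEC primary cells | amount = 1250 cells/well | buffer or medium = supplemented EBM, 2% fetal bovine serum | dosing = single-point 10 µM, DMSO 0.1% final | times = 72 h compound incubation | detection = CTG luminescence | read-out = % viability relative to median vehicle-well signal on each plate | control set = vehicle and MePR control wells | format = collagen-coated 384-well format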

Test [3] can be described thus: H69AR cell proliferation blockers – human, duplicate replicates, primary screen (AID 580).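 Note: 100% = mean luminescence of untreated wells and 0% = no signal.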 As to conditions: H69AR lung tumor cells viability, ATP luminescence, 72 h; at 10 µM; stronger effect = lower value.
A short description of test [4]: MRP1 drug-resistance reversers in H69AR cells – cell-based, doxorubicin co-treatment, pilot screen (AID 601;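 active = viability loss from added drug above about 55%, and viability with drug at most 40%, in both replicates, limit read from the data, passing the limit was not always enough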). As to conditions: CellTiter-Glo, 72 h, at 10 µM; for differential viability (reversal): stronger effect = higher value. For orientation: ATP-based viability assays read luminescence as a measure of living cells.
Test [5] can be described thus: yeast transport mutant growth inhibition pilot in 384-well plates, post-Golgi transport modulator project (AID 636; in the data active = inhibition above about 31%). As to conditions: absorbance 615 nm, about 18 h, stronger effect = higher value.
A short description of test [6]: growth suppression of yeast trafficking mutant, preliminary HTS, modulators of trafficking downstream of Golgi apparatus project, 1536-format plate, OD 615 nm (AID 637; in the data active = inhibition above about 30%). As to conditions: yeast transport mutant growth, absorbance 615 nm, 18 h; stronger effect = higher value.
[7] abbreviates: H69AR cells + 2 uM doxorubicin, measured here: viability with 2 uM doxorubicin, stronger effect = lower value.
Where [8] appears, read: H69AR cells, compound alone cytotoxicity.

What is called viability is a read-out of living cells in per cent, often relative to untreated cells. As usually defined, the inhibition is the change of the read-out against control, counted positive when it falls. For `Cc1ccc(S(=O)(=O)N2CCN(C(=O)c3cc(=O)[nH]c4ccccc34)CC2)c(C)c1`, the viability was 66% (inactive) in test [1]; 82.8% (inactive) in test [2]; 83.3% (inactive) in test [3]; 79.8% in test [4] (setting [7]); 83.3% in test [4] (setting [8]). In test [4] (H69AR cells + 2 uM doxorubicin), the differential viability (reversal) was 3.45% (inactive). For the same compound, the inhibition in test [5] is -9.04% (inactive); in test [6], 2.74% (inactive).
Take `CC(C)(C)C(=O)OCC1OC(n2cnc(C(N)=O)n2)C(O)C1O` (configuration not stated): the viability in test [1] is 89% (inactive); in test [2], 99.1% (inactive); in test [3] it was 96.1% (inactive); in test [4] (setting [7]) it was 94.5%; in test [4] (setting [8]), 96.1%. For the same compound, the differential viability (reversal) in test [4] (H69AR cells + 2 uM doxorubicin) was 1.56% (inactive). Also, the inhibition in test [5] is -8.22% (inactive); in test [6] it was -2.36% (inactive).
As for `Cc1ccc(NC(=O)c2ccco2)c(NC(=O)CN2C(=O)c3ccccc3C2=O)c1`, the viability in test [1] was 97% (inactive); in test [2] it was 110% (inactive); in test [3] it was 87.6% (inactive); in test [4] (setting [7]), 106%; in test [4] (setting [8]) it was 87.6%. The differential viability (reversal) in test [4] (H69AR cells + 2 uM doxorubicin) is -18.2% (inactive). For the same compound, the inhibition is -0.41% (inactive) in test [5] and 3.27% (inactive) in test [6].
Take `O=C(CCNNC(=O)c1ccncc1)NCc1ccccc1`: the viability in test [1] was 72% (inactive); in test [2], 84.7% (inactive); in test [3], 93.5% (inactive); in test [4] (setting [7]), 87%; in test [4] (setting [8]) it was 93.5%. Further, the differential viability (reversal) in test [4] (H69AR cells + 2 uM doxorubicin) was 6.55% (inactive). The inhibition in test [5] was -7.53% (inactive); in test [6] it was -2.67% (inactive).
Take `CCCC(OC(=O)CN1C(=O)COc2ccccc21)C(=O)NC1CCCC1` (configuration not stated): the viability was 63% (inactive) in test [1]; 107% (inactive) in test [2]; 91.7% (inactive) in test [3]; 90.3% in test [4] (setting [7]); 91.7% in test [4] (setting [8]). Further, in test [4] (H69AR cells + 2 uM doxorubicin), the differential viability (reversal) was 1.34% (inactive). Further, the inhibition in test [5] is -7.12% (inactive); in test [6] it was 3.09% (inactive).
Turning to `CCc1n[nH]c2c1C(=O)CC(C)(C)C2`, the viability in test [1] is 73% (inactive); in test [2] it was 106% (inactive); in test [3], 89.1% (inactive); in test [4] (setting [7]) it was 90.6%; in test [4] (setting [8]), 89.1%. In test [4] (H69AR cells + 2 uM doxorubicin), the differential viability (reversal) was -1.54% (inactive). Moreover, the inhibition in test [5] is 2% (inactive); in test [6], 6% (inactive).
In the case of `C=CCn1c(SCC(=O)NCC2CCCO2)nc2scc(-c3ccco3)c2c1=O` (configuration not stated), the viability in test [1] is 112% (inactive); in test [2] it was 88.2% (inactive); in test [3], 92.9% (inactive); in test [4] (setting [7]), 94.2%; in test [4] (setting [8]), 92.9%. Moreover, in test [4] (H69AR cells + 2 uM doxorubicin), the differential viability (reversal) was -1.34% (inactive). In addition, the inhibition is -3.84% (inactive) in test [5] and 2.58% (inactive) in test [6].
Turning to `COc1ccc(OC)c(Nc2nc(-c3sc(N)nc3C)cs2)c1`, the viability is 97% (inactive) in test [1]; 55.3% (inactive) in test [2]; 78% (inactive) in test [3]; 75.1% in test [4] (setting [7]); 78% in test [4] (setting [8]). The differential viability (reversal) in test [4] (H69AR cells + 2 uM doxorubicin) is 2.88% (inactive). For the same compound, the inhibition is -6.49% (inactive) in test [5] and -0.91% (inactive) in test [6].
For `COc1ccccc1NC(=O)N(Cc1ccco1)Cc1cc2cccc(C)c2[nH]c1=O`, the viability in test [1] was 90% (inactive); in test [2] it was 70.9% (inactive); in test [3], 75.8% (inactive); in test [4] (setting [7]), 74.7%; in test [4] (setting [8]), 75.8%. Also, in test [4] (H69AR cells + 2 uM doxorubicin), the differential viability (reversal) is 1.06% (inactive). Also, the inhibition in test [5] is -8.27% (inactive); in test [6] it was -1.45% (inactive).
In the case of `Cc1cc(S(=O)(=O)N2CCN(c3ccccc3C)CC2)ccc1F`, the viability in test [1] is 89% (inactive); in test [2], 90.1% (inactive); in test [3] it was 79.5% (inactive); in test [4] (setting [7]), 79.8%; in test [4] (setting [8]), 79.5%. The differential viability (reversal) in test [4] (H69AR cells + 2 uM doxorubicin) is -0.315% (inactive). For the same compound, the inhibition in test [5] was -0.78% (inactive); in test [6] it was 4.59% (inactive).
As for `COC(=O)c1c(NC(=O)CSc2nnnn2C)sc(C)c1C`, the viability in test [1] was 96% (inactive); in test [2] it was 84.9% (inactive); in test [3], 92.5% (inactive); in test [4] (setting [7]) it was 88.1%; in test [4] (setting [8]), 92.5%. Also, the differential viability (reversal) in test [4] (H69AR cells + 2 uM doxorubicin) was 4.44% (inactive). Besides, the inhibition is 0.14% (inactive) in test [5] and -2% (inactive) in test [6].
Turning to `CC(=O)Oc1cccc2c1C(=O)c1c(OC(C)=O)cc(C(=O)O)cc1C2=O`, the viability in test [1] is 90% (inactive); in test [2] it was 60.2% (inactive); in test [3] it was 86.7% (inactive); in test [4] (setting [7]), 86.4%; in test [4] (setting [8]), 86.7%. Moreover, in test [4] (H69AR cells + 2 uM doxorubicin), the differential viability (reversal) is 0.27% (inactive). The inhibition is 4.16% (inactive) in test [5] and 7.17% (inactive) in test [6].
As for `Cc1cc(C)nc(NC2=NCC(=O)N2c2ccc(Cl)cc2)n1`, the viability in test [1] was 99% (inactive); in test [2], 117% (inactive); in test [3] it was 97.1% (inactive); in test [4] (setting [7]), 95.4%; in test [4] (setting [8]), 97.1%. Moreover, in test [4] (H69AR cells + 2 uM doxorubicin), the differential viability (reversal) was 1.69% (inactive). For the same compound, the figures for the inhibition in test [5] and in test [6] were -7.03% (inactive) and 0.55% (inactive), respectively.
For the compound `CCOc1ccc(NC(=O)CC2NCCNC2=O)cc1` (configuration not stated), the viability in test [1] was 125% (inactive); in test [2], 108% (inactive); in test [3] it was 95.3% (inactive); in test [4] (setting [7]) it was 92.8%; in test [4] (setting [8]), 95.3%. Moreover, in test [4] (H69AR cells + 2 uM doxorubicin), the differential viability (reversal) was 2.51% (inactive). Further, the figures for the inhibition in test [5] and in test [6] were -5.95% (inactive) and -2.36% (inactive), respectively.
`CCOC(=O)CNC(=O)CSc1nc(N(C)C)nc(N2CCOCC2)n1`: the viability in test [1] is 88% (inactive); in test [2] it was 98.1% (inactive); in test [3], 89.2% (inactive); in test [4] (setting [7]) it was 87.1%; in test [4] (setting [8]), 89.2%. Moreover, the differential viability (reversal) in test [4] (H69AR cells + 2 uM doxorubicin) was 2.04% (inactive). Moreover, the inhibition is -9.86% (inactive) in test [5] and 6.45% (inactive) in test [6].
For the compound `COc1ccc(C2C3=C(CCCC3=O)Nc3nc(SCc4ccccc4)nn32)cc1OC` (configuration not stated), the viability in test [1] was 101% (inactive); in test [2], 121% (inactive); in test [3], 74.9% (inactive); in test [4] (setting [7]), 96%; in test [4] (setting [8]), 74.9%. Further, the differential viability (reversal) in test [4] (H69AR cells + 2 uM doxorubicin) was -21% (inactive). Further, the values for the inhibition in test [5] and in test [6] were -4.46% (inactive) and 0.36% (inactive), respectively.
For `O=C(NC1CCCCCC1)c1cc(S(=O)(=O)N2CCC3(CC2)OCCO3)ccc1F`, the viability in test [1] is 106% (inactive); in test [2], 98.2% (inactive); in test [3], 88.3% (inactive); in test [4] (setting [7]), 92.4%; in test [4] (setting [8]), 88.3%. For the same compound, in test [4] (H69AR cells + 2 uM doxorubicin), the differential viability (reversal) is -4.04% (inactive). The values for the inhibition in test [5] and in test [6] were 0.27% (inactive) and 3.27% (inactive), respectively.
Regarding `COc1ccc(COC(=O)c2n[nH]c3ccccc23)cc1F`, the viability in test [1] was 89% (inactive); in test [2] it was 85.2% (inactive); in test [3] it was 100% (inactive); in test [4] (setting [7]), 91.3%; in test [4] (setting [8]), 100%. Also, in test [4] (H69AR cells + 2 uM doxorubicin), the differential viability (reversal) was 8.74% (inactive). For the same compound, the figures for the inhibition in test [5] and in test [6] were -9.45% (inactive) and 3.82% (inactive), respectively.
Turning to `COCC(=O)Nc1cc(OC)ccc1OC`, the viability in test [1] was 83% (inactive); in test [2], 89% (inactive); in test [3] it was 102% (inactive); in test [4] (setting [7]), 96.1%; in test [4] (setting [8]) it was 102%. Besides, in test [4] (H69AR cells + 2 uM doxorubicin), the differential viability (reversal) is 5.8% (inactive). Further, the inhibition was -2.86% (inactive) in test [5] and 0.66% (inactive) in test [6].
